Experimental data reported in ChEMBL document CHEMBL4811308, “Design, synthesis and broad spectrum antibreast cancer activity of diarylindoles via induction of apoptosis in aggressive breast cancer cells” (Bioorg Med Chem, 2021).

How the values were obtained:
Format in all cases: organism-based
[1] = Acute toxicity in Swiss albino mouse assessed as protein level at 5 mg/kg, po administered once and observed for 7 days (reference value: 2.01 +/- 0.11 mg/ml); conditions: in vivo, 168 h, time 7 day
[2] = Acute toxicity in Swiss albino mouse assessed as creatinine level at 5 mg/kg, po administered once and observed for 7 days (reference value: 0.11 +/- 0.03 mg/dL); conditions: in vivo, 168 h, time 7 day
[3] = Acute toxicity in Swiss albino mouse assessed as relative heart weight at 5 to 300 mg/kg, po administered once and observed for 7 days; conditions: in vivo, 168 h, dose 5-300 mg/kg, time 7 day
How it was run: (§1)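 Acute oral toxicity per OECD guideline 423; mice 20–25 g, 3 male + 3 female per group, acclimatized 7 days at 22 ± 5 °C, 12 h light/dark. Compound dissolved in minimal DMSO, diluted in 0.7% CMC, single oral dose of 5, 50 or 300 mg/kg; controls given vehicle only. Clinical signs checked hourly on dosing day, then daily. Samples and body weights taken on day 7.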

[4] = Acute toxicity in Swiss albino mouse assessed as WBC level at 300 mg/kg, po administered once and observed for 7 days (reference value: 8.55 +/- 2.71 /mm3); conditions: in vivo, 168 h, time 7 day
[5] = Acute toxicity in Swiss albino mouse assessed as SGPT level at 300 mg/kg, po administered once and observed for 7 days (reference value: 12.65 +/- 2.98 U/L); conditions: in vivo, 168 h, time 7 day
[6] = Acute toxicity in Swiss albino mouse assessed as SGPT level at 50 mg/kg, po administered once and observed for 7 days (reference value: 12.65 +/- 2.98 U/L); conditions: in vivo, 168 h, time 7 day
[7] = Acute toxicity in Swiss albino mouse assessed as cholesterol level at 5 mg/kg, po administered once and observed for 7 days (reference value: 122.05 +/- 8.12 mg/dl); conditions: in vivo, 168 h, time 7 day
[8] = Acute toxicity in Swiss albino mouse assessed as body weight at 300 mg/kg, po administered once and observed for 7 days (reference value: 22.75 +/- 0.93 gm); conditions: in vivo, 168 h, time 7 day
[9] = Acute toxicity in Swiss albino mouse assessed as effect on posture at 5 to 300 mg/kg, po administered once and observed for 7 days; conditions: in vivo, 168 h, dose 5-300 mg/kg, time 7 day; how it was run: as §1
[10] = Acute toxicity in Swiss albino mouse assessed as albumin at 300 mg/kg, po administered once and observed for 7 days (reference value: 1.62 +/- 0.09 g/dl); conditions: in vivo, 168 h, time 7 day
[11] = Acute toxicity in Swiss albino mouse assessed as WBC level at 50 mg/kg, po administered once and observed for 7 days (reference value: 8.55 +/- 2.71 /mm3); conditions: in vivo, 168 h, time 7 day
[12] = Acute toxicity in Swiss albino mouse assessed as hemoglobin level at 300 mg/kg, po administered once and observed for 7 days (reference value: 17.35 +/- 0.3 gm/dl); conditions: in vivo, 168 h, time 7 day
[13] = Acute toxicity in Swiss albino mouse assessed as effect on response of organism at 5 to 300 mg/kg, po administered once and observed for 7 days; conditions: in vivo, 168 h, dose 5-300 mg/kg, time 7 day; how it was run: as §1
[14] = Acute toxicity in Swiss albino mouse assessed as SGPT level at 5 mg/kg, po administered once and observed for 7 days (reference value: 12.65 +/- 2.98 U/L); conditions: in vivo, 168 h, time 7 day
[15] = Acute toxicity in Swiss albino mouse assessed as hemoglobin level at 50 mg/kg, po administered once and observed for 7 days (reference value: 17.35 +/- 0.3 gm/dl); conditions: in vivo, 168 h, time 7 day
[16] = Acute toxicity in Swiss albino mouse assessed as relative spleen weight at 5 to 300 mg/kg, po administered once and observed for 7 days; conditions: in vivo, 168 h, dose 5-300 mg/kg, time 7 day; how it was run: as §1
[17] = Acute toxicity in Swiss albino mouse assessed as ALP level at 5 mg/kg, po administered once and observed for 7 days (reference value: 123.22 +/- 16.04 U/L); conditions: in vivo, 168 h, time 7 day

## COc1ccc2c(c1)c(Cc1ccc(OC(C)CN(C)C)cc1)c(-c1cc(OC)c(OC)c(OC)c1)n2Cc1ccc(OC(C)CN(C)C)cc1 (centres undefined)
[1]
  Activity: 1.57 mg/mL
[2]
  Activity: 0.12 mg/dL
[3]
  Activity: Non-Toxic
[4]
  Activity: 5.6 thousands/mm3
[5]
  Activity: 19.12 U/L
[6]
  Activity: 18.69 U/L
[7]
  Activity: 117.25 mg/dL
[8]
  Activity: 22.75 g
[9]
  Activity: Non-Toxic
[10]
  Activity: 1.53 g/dL
[11]
  Activity: 7.5 thousands/mm3
[12]
  Activity: 15.54 g/dL
[13]
  Activity: Non-Toxic
[14]
  Activity: 11.82 U/L
[15]
  Activity: 15.21 g/dL
[16]
  Activity: Non-Toxic
[17]
  Activity: 87.76 U/L

## COc1ccc2c(c1)c(Cc1ccc(OCCN(C)C)cc1)c(-c1cc(OC)c(OC)c(OC)c1)n2Cc1ccc(OCCN(C)C)cc1
[1]
  Activity: 1.61 mg/mL
[2]
  Activity: 0.12 mg/dL
[3]
  Activity: Non-Toxic
[4]
  Activity: 5.53 thousands/mm3
[5]
  Activity: 16 U/L
[6]
  Activity: 15.07 U/L
[7]
  Activity: 112.13 mg/dL
[8]
  Activity: 21.88 g
[9]
  Activity: Non-Toxic
[10]
  Activity: 1.94 g/dL
[11]
  Activity: 4.86 thousands/mm3
[12]
  Activity: 15.96 g/dL
[13]
  Activity: Non-Toxic
[14]
  Activity: 14.47 U/L
[15]
  Activity: 17.01 g/dL
[16]
  Activity: Non-Toxic
[17]
  Activity: 97.53 U/L
